From ChEMBL document CHEMBL4359881, “Novel antiacanthamoebic compounds belonging to quinazolinones” (Eur J Med Chem, 2019)
Calls of active or inactive are those of the source. The rule behind the calls is not given here.

What was measured:
Acanthamoeba castellanii [1] = experiment: Antiamoebic activity against Acanthamoeba castellanii T4 genotype ATCC 50492 trophozites assessed as reduction in viable cells at 50 ug/ml incubated for 24 hrs by trypan blue staining based hemocytometric method relative to control; type: functional; details: T4 genotype ATCC 50492, 24 h
Outline: (§1)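 Trophozoites from PYG cultures at 30 °C were detached on ice and resuspended in PBS. They were exposed at 5×10^5 per well in RPMI-1640 at 30 °C for 24 h, stained with 0.1% Trypan blue for 5 min, and unstained cells were counted by hemocytometer. Untreated cells were the negative control and chlorhexidine the positive control. Significance was tested against methanol solvent. Duplicates; mean ± SE.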

HaCaT [2] = experiment: Cytotoxicity against human HaCaT cells at 100 ug/ml incubated for 24 hrs by LDH release assay; type: cell-based
Outline: (§2)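 HaCaT keratinocytes were grown in RPMI-1640 with 10% FBS and Nu-serum and seeded to a monolayer over 24 h. Compound was applied for 24 h at 37 °C in 5% CO2, and LDH in the supernatant was measured. Medium alone gave the baseline and 0.1% Triton X-100 gave total lysis. Duplicates; mean ± SE.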

Acanthamoeba castellanii [3] = experiment: Antiamoebic activity against Acanthamoeba castellanii T4 genotype ATCC 50492 trophozites assessed as reduction in viable cells at 100 ug/ml incubated for 24 hrs by trypan blue staining based hemocytometric method relative to control; type: functional; details: T4 genotype ATCC 50492, 24 h; outline: as §1
Acanthamoeba castellanii [4] = experiment: (§3) Antiamoebic activity against Acanthamoeba castellanii T4 genotype ATCC 50492 infected in human HaCaT cells assessed as reduction in amoeba-induced host cell cytopathogenicity at 100 ug/ml preincubated with amoeba for 2 hrs followed by incubation of suspension with host cell for 24 hrs by LDH release assay; type: functional, organism-based
Outline: (§4)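 Amoebae were pretreated with compound for 2 h at 30 °C, pelleted at 3000g for 5 min, and resuspended in fresh RPMI-1640 to remove compound. They were then added to HaCaT monolayers for 24 h at 37 °C in 5% CO2. Supernatant LDH was read at 492 nm. % cytotoxicity was calculated against untreated and 0.1% Triton X-100 lysed cells. Duplicates; mean ± SE.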

Acanthamoeba castellanii [5] = experiment: Inhibition of Acanthamoeba castellanii T4 genotype ATCC 50492 excystation at 100 ug/ml incubated with pre-formed cysts for 72 hrs by hemocytometric method; type: functional, organism-based
Outline: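 Cysts were formed by plating 1×10^6 trophozoites on 1.5% non-nutrient agar at 30 °C for up to 2 weeks, then scraped into PBS. 1×10^5 cysts were incubated with compound in PYG at 30 °C for 72 h, and emerging trophozoites were counted by hemocytometer. Duplicates; mean ± SE; two-tailed two-sample t-test.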

Acanthamoeba castellanii [6] = experiment: as §3, with “assay relative to control” for “assay”; type: functional; details: T4 genotype ATCC 50492, HaCaT; outline: as §4
Acanthamoeba castellanii [7] = experiment: Inhibition of Acanthamoeba castellanii T4 genotype ATCC 50492 trophozites encystation at 100 ug/ml incubated for 72 hrs by hemocytometric method; type: functional, organism-based
Outline: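 5×10^5 trophozoites in PBS were pretreated with compound for 15 min at room temperature. They were then transferred into encystation medium (50 mM MgCl2, 10% glucose) at 30 °C for 72 h. Trophozoites were lysed with 0.25% SDS for 10 min, and SDS-resistant cysts were counted by hemocytometer. Duplicates; mean ± SE; two-tailed t-test.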

Acanthamoeba castellanii [8] = experiment: Antiamoebic activity against Acanthamoeba castellanii T4 genotype ATCC 50492 trophozites assessed as reduction in viable cells at 100 ug/ml incubated for 24 hrs by trypan blue staining based hemocytometric method; type: functional, organism-based; outline: as §1
HaCaT [9] = experiment: Cytotoxicity against human HaCaT cells at 100 ug/ml incubated for 24 hrs by LDH release assay relative to control; type: cell-based; outline: as §2
Acanthamoeba castellanii [10] = experiment: Antiamoebic activity against Acanthamoeba castellanii T4 genotype ATCC 50492 assessed as increase in surface disintegration at 100 ug/ml incubated for 2 hrs by FE-SEM analysis; type: functional, organism-based
Outline: (§5)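 Trophozoites were treated with compound, then fixed on glass coverslips in 2.5% glutaraldehyde in PBS at 4 °C for 2 h. Samples were dehydrated through 50–100% ethanol, air-dried and sputter-coated with platinum. Surface morphology was imaged by FESEM at several scales, with untreated amoebae for comparison.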

Acanthamoeba castellanii [11] = experiment: Antiamoebic activity against Acanthamoeba castellanii T4 genotype ATCC 50492 assessed as increase in pore formation at 100 ug/ml incubated for 2 hrs by FE-SEM analysis; type: functional, organism-based; outline: as §5

| SMILES | inhibition at 50 µg/mL (Acanthamoeba castellanii [1]) | Activity (HaCaT [2]) | inhibition at 100 µg/mL (Acanthamoeba castellanii [3]) | inhibition (Acanthamoeba castellanii [4]) | inhibition (Acanthamoeba castellanii [5]) | inhibition at 100 µg/mL (Acanthamoeba castellanii [6]) | inhibition (Acanthamoeba castellanii [7]) | inhibition (Acanthamoeba castellanii [8]) | Activity (HaCaT [9]) | Activity (Acanthamoeba castellanii [10]) | Activity (Acanthamoeba castellanii [11]) |
| --- | --- | --- | --- | --- | --- | --- | --- | --- | --- | --- | --- |
| Cc1cccc2c(=O)n(-c3cccc(F)c3)cnc12 | > 50% | Non-Toxic | > 80% | Active | Active | – | – | – | – | – | – |
| Cc1cccc2c(=O)n(-c3ccc(I)cc3)cnc12 | > 60% | Non-Toxic | > 50% | – | Active | 100% | – | – | – | – | – |
| COc1ccc(-n2cnc3c(C)cccc3c2=O)cc1 | > 50% | Non-Toxic | > 50% | Active | Active | – | – | – | – | – | – |
| CSc1cccc(-n2cnc3c(C)cccc3c2=O)c1 | > 50% | Non-Toxic | > 50% | Active | Active | – | – | – | – | – | – |
| Cc1cccc2c(=O)n(-c3ccc(F)cc3F)cnc12 | > 50% | Non-Toxic | > 50% | Active | Active | – | Active | – | – | – | – |
| Cc1cc(C)cc(-n2cnc3c(C)cccc3c2=O)c1 | – | Non-Toxic | – | Active | Active | – | – | inactive | – | – | – |
| Cc1cccc2c(=O)n(-c3cccc(Br)c3)cnc12 | > 50% | – | > 50% | Active | Active | – | – | – | 11% | – | – |
| Cc1cccc2c(=O)n(-c3ccc(Br)cc3)cnc12 | > 50% | Non-Toxic | > 50% | Active | Active | – | – | – | – | – | – |
| Cc1ccccc1-n1cnc2c(C)cccc2c1=O | > 50% | Non-Toxic | > 50% | – | Active | 100% | Active | – | – | – | – |
| Cc1cccc2c(=O)n(-c3ccc(Cl)cc3)cnc12 | > 50% | Non-Toxic | > 50% | Active | Active | – | – | – | – | – | – |
| Cc1cccc2c(=O)n(-c3ccc(F)cc3)cnc12 | > 60% | Non-Toxic | > 80% | – | Active | 100% | – | – | – | Active | Active |
| Cc1cccc2c(=O)n(-c3cccc(Cl)c3)cnc12 | > 50% | Non-Toxic | > 50% | Active | Active | – | – | – | – | – | – |
| N=C(NCCCCCCNC(=N)NC(=N)Nc1ccc(Cl)cc1)NC(=N)Nc1ccc(Cl)cc1 | – | – | – | – | Active | – | – | – | – | – | – |
| Cc1ccc(-n2cnc3c(C)cccc3c2=O)cc1 | > 50% | Non-Toxic | > 50% | Active | Active | – | – | – | – | Active | Active |
| Cc1cccc2c(=O)n(-c3ccccc3I)cnc12 | > 60% | – | > 80% | – | Active | 100% | Active | – | 8% | – | – |
| COc1ccc(OC)c(-n2cnc3c(C)cccc3c2=O)c1 | > 50% | Non-Toxic | > 50% | Active | Active | – | – | – | – | – | – |
